In the library only some 2.3% were active in any assay of this set; here they are far more common.
SKN-1 inh: blocks SKN-1 activity in C. elegans; inhibition, % at 21.8 µM; AID 624304; C. elegans VP596 Pgst-4::GFP/RFP ratio, acrylamide-induced, 24 h; 360,000 compounds, 0.49% hits;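 active = interference check ratio from 0.5 to 1.5 plus GFP to RFP signal ratio inhibition reaching or exceeding a fixed threshold, cut at about 30% in these data, passing the limit was not always enough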
MT1-MMP act inh: blocks activation of human MT1-MMP. P50281. HT1080 RFP-PRO-GFP cells, GFP/RFP ratio fluorescence, overnight; percent of plate control window, DMSO zero. GFP/RFP ratio change, % at 20 µM. 360,000 compounds, 0.061% hits. AID 651647;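 active = GFP/RFP ratio change of at least 30% with cell ATP level not reduced by more than half and red fluorescence within 50% of control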
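Assay system: HT1080 RFP-PRO-GFP cells. Benchmarks: DMSO vehicle wells and RFP-L50D-GFP reporter cell wells. Times: overnight cell settling, then overnight compound exposure, 37 °C, 5% CO2. Compound: 20 µM single dose, 1% DMSO. Read-out basis: GFP/RFP fluorescence ratio.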
CSN inh: blocks human CSN-mediated cullin deneddylation | Purified CSN, SCF-Nedd8-OG deneddylation, fluorescence polarization | inhibition, % at 12.5 µM | 360,000 compounds, 0.38% hits;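 active = pattern-corrected inhibition above about 35%, with an unprinted fluorescence ratio check between 0.5 and 1.5, limit read from the data, passing the limit was not always enough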;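 also: 0% = enzyme with substrate and 100% = substrate without enzyme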
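Material: purified human Csn5 enzyme expressed in HEK293T cells / Medium: Tris buffer pH 7.5, NaCl, DTT, Tween-20, trehalose, ovalbumin / Compound dosing: 12.5 µM single point / Schedule: 90 min incubation of compound, enzyme and substrate at room temperature / Signal: fluorescence polarization of the substrate / Control set: no-enzyme wells high, enzyme-with-substrate wells low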
DNMT1 inh: DNMT1 (human) enzyme inhibition; P26358; DNMT1 molecular beacon, Hinp1I cleavage, fluorescence; inhibition (reported as % activation of signal), % at 10 µM; 360,000 compounds, 0.83% hits; in the data active = inhibition above about 50%
SUMO1 PPI mod: alters human SUMO1 binding to SIM partners; inhibition, % at 20 µM; AID 602429; SUMO1 binding to a labelled peptide, TR-FRET, 1 h; 360,000 compounds, 0.33% hits; P63165; in the data active = inhibition above about 37%
Target sequence (P63165 whole entry, looked up): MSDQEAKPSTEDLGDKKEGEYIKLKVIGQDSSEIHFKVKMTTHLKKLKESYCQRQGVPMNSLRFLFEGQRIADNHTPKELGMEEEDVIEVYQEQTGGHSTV
Rpn11 block: Rpn11 (human) deubiquitinase inhibition. human 26S proteasome, Ub4-pepOG fluorescence polarization; 20S core pre-blocked with epoxomicin. inhibition, % at 20 µM. 360,000 compounds, 0.59% hits. O00487;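 active = inhibition at 20 µM, scaled to each plate's controls, above about 33%, limit read from the data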
Target sequence (O00487 whole entry, looked up): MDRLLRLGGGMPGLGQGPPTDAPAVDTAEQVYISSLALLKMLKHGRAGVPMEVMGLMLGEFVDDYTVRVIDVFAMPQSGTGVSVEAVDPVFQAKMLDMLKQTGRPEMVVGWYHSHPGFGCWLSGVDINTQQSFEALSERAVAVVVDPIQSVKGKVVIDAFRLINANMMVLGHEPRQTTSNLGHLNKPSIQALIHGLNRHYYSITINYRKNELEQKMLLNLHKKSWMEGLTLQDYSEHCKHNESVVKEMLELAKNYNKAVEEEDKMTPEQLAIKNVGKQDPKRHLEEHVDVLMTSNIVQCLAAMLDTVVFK
Active calls of the source: *; / = no result given; ! = not confirmed by another sample.

SMILES	SKN-1 inh	MT1-MMP act inh	CSN inh	DNMT1 inh	SUMO1 PPI mod	Rpn11 block
CCc1nnc(NC(=O)c2cc(-c3ccccn3)nc3ccccc23)s1	0	3	-2	1	12	1
CC[C@H]1OC(=O)[C@H](C)[C@@H](O[C@H]2C[C@@](C)(OC)[C@@H](O)[C@H](C)O2)[C@H](C)[C@@H](O[C@@H]2O[C@H](C)C[C@H](N(C)C)[C@H]2O)[C@](C)(O)C[C@@H](C)C(=O)[C@H](C)[C@@H](O)[C@]1(C)O	4	-4	5	77*	14	8
COc1ccc(NC(=O)CN2CCN(Cc3ccc4c(c3)OCO4)CC2)cc1OC	37*	-2	-3	5	-4	-1
Cn1c(=O)c2cc(NC(=O)Nc3cccnc3)ccc2n1Cc1cccc(C(F)(F)F)c1	8	1	-1	-6	7	-4
CCOC(=O)C12CNC(=O)C(C(=O)OCC)(CNC1=O)C2	-7	1	15	1	40*	7
Cc1ccc(-c2csc(NC(=S)NC(=O)/C=C/c3ccco3)n2)cc1	-12	6	6	-12	1	7
COc1cc(/C=N/N(CCO)C2=NS(=O)(=O)c3ccccc32)cc(OC)c1OC	35*	-2	1	0	15	-8
Cc1cccc(C)c1NC(=O)CSc1nnc(-c2ccco2)c(-c2ccco2)n1	19	-19	59	116*	51*	-12
Cc1cc(C=C2C(=O)c3ccccc3C2=O)c(C)n1C	6	8	2	-11	52*	3
Cc1ccc(Nc2nc(N)nc(CSc3nnnn3-c3ccccc3)n2)cc1	0	6	41*	29	2	4
Cn1nc(C(C)(C)C)cc1C(=O)N1CCCCC1c1cc(C(=O)NCc2ccc(F)cc2)no1 (stereo unspecified)	9	-7	-3	1	-1	3
COc1ccc(C2=NN3C(C2)c2ccccc2OC3c2cccs2)cc1 (stereo unspecified)	8	-1	9	-9	-2	40*
Cc1nc2sccn2c(=O)c1S(=O)(=O)N1CCN(c2ccccc2F)CC1	-11	5	0	1	1	5
Cc1ccc(C(=O)Nc2cccc(C(F)(F)F)c2)cc1NC(=O)c1ccno1	14	-6	-2	-4	3	2
Cc1cc2nc(-c3ccco3)c(Cc3cccc(Cl)c3)n2c(C)c1Br	7	2	36*	/	26	/
O=C(Nc1ccc(Cl)cc1)c1csc(COCCO)n1	1	2	1	-3	-2	0
O=C(N/N=C/C=C/c1ccco1)c1ccncc1	14	-1	2	-2	-10	0
CSC1SCC2C(=O)N(C)C(C(C)C)C(=O)OCC(NC(=O)c3cnc4ccccc4n3)C(=O)NC(C)C(=O)N(C)C1C(=O)N(C)C(C(C)C)C(=O)OCC(NC(=O)c1cnc3ccccc3n1)C(=O)NC(C)C(=O)N2C (stereo unspecified)	42*	-26	6	-151	-15	2
Brc1cccc(-c2nc(-c3ccncc3)no2)c1	77*	-3	6	-1	2	-1
O=C(Nc1ccc(CN2CCOCC2)cc1)c1cc2ccccc2o1	56*	-2	0	-2	-1	-9
CCCCn1c(NC(=O)c2ccco2)c(S(=O)(=O)c2ccc(C)cc2)c2nc3ccccc3nc21	18	-41	54*	35	42*	/
COCCn1c(CCC(=O)O)nc2c1c(=O)[nH]c(=O)n2CC(C)C	32*	5	1	0	-1	-2
CC(=O)Nc1nc2ccc(Br)cc2s1	35*	-2	-4	-6	-5	-5
O=C1NC[C@H](c2ccccc2)N(CCC23CC4CC(CC(C4)C2)C3)C1=O	4	10	74*	-9	32	0
c1ccc(CSc2nccc(-c3ccco3)n2)cc1	43*	-4	10	-1	-1	20
SMILES	SKN-1 inh	MT1-MMP act inh	CSN inh	DNMT1 inh	SUMO1 PPI mod	Rpn11 block
CCCNC(=O)C1(C)CCN(C(=O)Cc2ccc3ccccc3c2)C1 (stereo unspecified)	-5	-2	-7	4	-8	6
Cc1ccccc1CN1C(=O)C(C)S/C1=N/N=C/c1ccco1 (stereo unspecified)	6	-2	3	-3	28	1
CCc1nc2c(OCc3c(C)noc3C)cccn2c1N(C=O)Cc1ccccc1	6	0	1	-1	-2	2
CCN1/C(=N\N)c2cccc3cccc1c23	61	21	51*	-16	1	/
NS(=O)(=O)c1ccc(CNC(=O)COc2ccc3c4c(c(=O)oc3c2)CCCC4)cc1	14	-2	-2	-1	63*	-1
O=[N+]([O-])c1ccc2nc(-c3ccccc3)oc2c1	42*	1	1	1	-22	3
Cc1ccc(NC(=O)CCN2CCN(CCO)CC2)cc1Br	8	0	1	1	52*	-5
O=C(CSc1nnc(CN2CCOCC2)n1-c1ccc(Cl)cc1)N1CCc2ccccc21	42*	-2	4	1	2	4
Cc1ccc(O)c(-c2cc(-c3cccc(F)c3)n[nH]2)c1	37*	7	-2	-14	3	1
COc1ccc(/C=N/n2cnc3c([nH]c4ccc(F)cc43)c2=O)cc1CN1CCCC1	-7	-4	85*	3	-9	9
COc1ccc(CNC(=O)c2cccc(N3CCCC3=O)c2)cc1	-2	-6	2	-1	4	2
COc1ccc(C(C)C)cc1S(=O)(=O)n1cnc(C)c1	40*	2	-4	-1	-5	4
COc1ccc(-c2nc3ccc(Cl)cn3c2Cc2cccc(F)c2)cc1OC	17	-4	4	-16	2	32
CCC1CCCCN1CCCNC(=O)COc1cc(=O)n(C)c2ccccc12 (stereo unspecified)	6	6	-5	-1	44*	-3
Cc1cccnc1Nc1nc(-c2ccc(F)cc2)cs1	42*	1	-4	-1	0	-8
COc1ccc(S(=O)(=O)NC(=O)C2(C)CCN2C(=O)COc2ccc(Cl)cc2)cc1OC (stereo unspecified)	4	-2	-3	3	-2	-4
C[C@@H]1ON(C)[C@H]2C[C@H]3c4[nH]c5ccc(-c6ccc7c(c6)OCO7)cc5c4CCN3C[C@@H]12	0	-5	-1	-34	0	16

Bioassay records as filed in PubChem BioAssay.
